Active and inactive are the calls of the source. No cut-off for these calls is given here.
Columns and labels:
[1] = Compound was evaluated for toxic dose at peak neurologic deficit after intraperitoneal administration of the compound.; format: ADME, organism-based, Gallus gallus; details: chicken, in vivo, ip
Method in brief: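 Mice received compound dissolved or suspended in 30% polyethylene glycol 400 by intraperitoneal injection. Neurological toxicity was scored as failure on the rotorod test. Testing was run through the NINCDS Antiepileptic Drug Development Program.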

[2] = Protective index which is the ratio of TD50 to ED50 of in maximal electroshock test.; format: functional
Method in brief: (§1)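 Phase II quantitation, drug given ip. ED50 in the MES or scMet test was taken at the time of peak effect, with the peak time set in MES for some compounds and in scMet for others. Rotorod TD50 was taken at the time of peak neurologic deficit. Values are in mg/kg with 95% confidence limits. Protective index is TD50/ED50.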

[3] = Time of peak effect (TPE) for activity; format: ADME; set-up: unit not given here; method in brief: as §1
[4] = Time of peak effect (TPE) for toxicity; set-up: unit not given here; method in brief: as §1
Gallus gallus [5] = assay: Subcutaneous pentylenetetrazole test (ScMet) (number of animals protected / number of animals tested) at a dose of 30 mg/kg after 2 hr; 8/8; format: functional
Gallus gallus [6] = assay: Subcutaneous pentylenetetrazole test (ScMet) (number of animals protected / number of animals tested) at a dose of 30 mg/kg after 1 hr; 8/8; format: functional
Gallus gallus [7] = assay: Toxicity test (number of animals exhibiting toxicity / number of animals tested) at a dose of 50 mg/kg after 1 hr; 7/8; format: organism-based; set-up: dose 50 mg/kg; details: chicken, in vivo
Gallus gallus [8] = assay: Toxicity test (number of animals exhibiting toxicity / number of animals tested) at a dose of 50 mg/kg after 0.50 hr; 4/8; format: organism-based; set-up: dose 50 mg/kg; details: chicken, in vivo, 0.5 h
Gallus gallus [9] = assay: Toxicity test (number of animals exhibiting toxicity / number of animals tested) at a dose of 50 mg/kg after 2 hr; 6/8; format: organism-based; set-up: dose 50 mg/kg; details: chicken, in vivo
Gallus gallus [10] = assay: Toxicity test (number of animals exhibiting toxicity / number of animals tested) at a dose of 30 mg/kg after 2 hr; 8/8; format: organism-based; set-up: dose 30 mg/kg; details: chicken, in vivo
Gallus gallus [11] = assay: Toxicity test (number of animals exhibiting toxicity / number of animals tested) at a dose of 30 mg/kg after 6 h; 8/8; format: organism-based; set-up: dose 30 mg/kg; details: chicken, in vivo
Gallus gallus [12] = assay: Subcutaneous pentylenetetrazole test (ScMet) (number of animals protected / number of animals tested) at a dose of 30 mg/kg after 0.25 hr; 4/8; format: functional
Gallus gallus [13] = assay: Toxicity test (number of animals exhibiting toxicity / number of animals tested) at a dose of 30 mg/kg after 0.50 hr; 0/8; format: organism-based; set-up: dose 30 mg/kg; details: chicken, in vivo, 0.5 h
Gallus gallus [14] = assay: Toxicity test (number of animals exhibiting toxicity / number of animals tested) at a dose of 30 mg/kg after 4 hr; 8/8; format: organism-based; set-up: dose 30 mg/kg; details: chicken, in vivo
Gallus gallus [15] = assay: Subcutaneous pentylenetetrazole test (ScMet) (number of animals protected / number of animals tested) at a dose of 30 mg/kg after 0.50 hr; 4/8; format: functional
Gallus gallus [16] = assay: Toxicity test (number of animals exhibiting toxicity / number of animals tested) at a dose of 30 mg/kg after 1 hr; 1/8; format: organism-based; set-up: dose 30 mg/kg; details: chicken, in vivo
Gallus gallus [17] = assay: Toxicity test (number of animals exhibiting toxicity / number of animals tested) at a dose of 30 mg/kg after 0.25 hr; 0/8; format: organism-based; set-up: dose 30 mg/kg; details: chicken, in vivo
Gallus gallus [18] = assay: Toxicity test (number of animals exhibiting toxicity / number of animals tested) done at a dose 100 mg/kg against young chicks after 4 hr; […]; format: organism-based; set-up: dose 100 mg/kg; details: chicken, in vivo
Gallus gallus [19] = assay: Anticonvulsant activity by maximal electroshock test at a dose of 100 mg/kg against young chicks after 30 min; 1/3; format: functional
Gallus gallus [20] = assay: Anticonvulsant activity by subcutaneous pentylenetetrazole test at a dose of 300 mg/kg against young chicks after 30 min; 1/1; format: functional
Gallus gallus [21] = assay: Anticonvulsant activity by subcutaneous pentylenetetrazole test at a dose of 300 mg/kg against young chicks after 30 min; 0/0; format: functional
Gallus gallus [22] = assay: Anticonvulsant activity by subcutaneous pentylenetetrazole test at a dose of 100 mg/kg against young chicks after 30 min; 1/1; format: functional
Gallus gallus [23] = assay: Anticonvulsant activity by subcutaneous pentylenetetrazole test at a dose of 30 mg/kg against young chicks after 4 hr; 1/1; format: functional
Gallus gallus [24] = assay: Anticonvulsant activity by subcutaneous pentylenetetrazole test at a dose of 30 mg/kg against young chicks after 30 min; 1/1; format: functional
Gallus gallus [25] = assay: Anticonvulsant activity by maximal electroshock test at a dose of 300 mg/kg against young chicks after 30 min; 1/1; format: functional
[26] = Protective index which is the ratio of TD50 to ED50 of against subcutaneous pentylenetetrazole test; format: functional; method in brief: as §1
Gallus gallus [27] = assay: Anticonvulsant activity by maximal electroshock test at a dose of 30 mg/kg against young chicks after 30 min; 1/1; format: functional
Gallus gallus [28] = assay: Toxicity test (number of animals exhibiting toxicity / number of animals tested) done at a dose 100 mg/kg against young chicks after 4 hr; 4/4; format: organism-based; set-up: dose 100 mg/kg; details: chicken, in vivo
Gallus gallus [29] = assay: Compound was evaluated for effective dose by subcutaneous pentylenetetrazole test after intraperitoneal administration of the compound; Not Effective; format: functional, organism-based; method in brief: as §1
Gallus gallus [30] = assay: Toxicity test (number of animals exhibiting toxicity / number of animals tested) done at a dose 100 mg/kg against young chicks after 30 min; 8/8; format: organism-based; set-up: dose 100 mg/kg; details: chicken, in vivo, 0.5 h
Gallus gallus [31] = assay: Anticonvulsant activity by maximal electroshock test at a dose of 100 mg/kg against young chicks after 30 min; 2/3; format: functional
Gallus gallus [32] = assay: Compound was evaluated for effective dose by maximal electroshock test after intraperitoneal administration of the compound.; format: functional; details: ip; method in brief: as §1
Gallus gallus [33] = assay: Anticonvulsant activity by subcutaneous pentylenetetrazole test at a dose of 100 mg/kg against young chicks after 30 min; 0/0; format: functional

Q: Which TD50 [1] does the source give for O=C1CC2(CCCC2)C(=O)N1OCc1ccccc1 here?
A: > 500 mg/kg

Q: What about the PI [2] of the same compound?
A: 4.5

Q: What about the TPE [3] of the same compound?
A: 0.25

Q: And the TPE [4]?
A: 4

Q: For CCC1(c2ccccc2)C(=O)NC(=O)NC1=O [PHENOBARBITAL], which TPE [3] is on record?
A: 1

Q: What about the TPE [4] of the same compound?
A: 0.5

Q: Which “No. of animals protected/animals tested” value (Gallus gallus [5]) does the source give for C=C(CON1C(=O)CCC1=O)C(=O)OC here?
A: 8

Q: What about the “No. of animals protected/animals tested” value (Gallus gallus [6]) of the same compound?
A: 8

Q: And the “No. of animals protected/animals tested” value (Gallus gallus [7])?
A: 7

Q: What about the “No. of animals protected/animals tested” value (Gallus gallus [8]) of the same compound?
A: 4

Q: And the “No. of animals protected/animals tested” value (Gallus gallus [9])?
A: 6

Q: And the “No. of animals protected/animals tested” value (Gallus gallus [10])?
A: 8

Q: And the “No. of animals protected/animals tested” value (Gallus gallus [11])?
A: 8

Q: And the “No. of animals protected/animals tested” value (Gallus gallus [12])?
A: 4

Q: And the “No. of animals protected/animals tested” value (Gallus gallus [13])?
A: 0

Q: What about the “No. of animals protected/animals tested” value (Gallus gallus [14]) of the same compound?
A: 8

Q: What about the “No. of animals protected/animals tested” value (Gallus gallus [15]) of the same compound?
A: 4

Q: What about the “No. of animals protected/animals tested” value (Gallus gallus [16]) of the same compound?
A: 1

Q: And the “No. of animals protected/animals tested” value (Gallus gallus [17])?
A: 0

Q: What does the source list for CCOC(=O)ON1C(=O)CCC1=O?
A: No. of animals protected/animals tested (Gallus gallus [18]): 4; No. of animals protected/animals tested (Gallus gallus [19]): 1; No. of animals protected/animals tested (Gallus gallus [20]): 1

Q: With C=C(CON1C(=O)c2ccccc2C1=O)C(=O)OC as the compound, how does the “No. of animals protected/animals tested” value (Gallus gallus [21]) read?
A: 0

Q: And the “No. of animals protected/animals tested” value (Gallus gallus [22])?
A: 1

Q: What about the “No. of animals protected/animals tested” value (Gallus gallus [23]) of the same compound?
A: 1

Q: And the “No. of animals protected/animals tested” value (Gallus gallus [24])?
A: 1

Q: What about the “No. of animals protected/animals tested” value (Gallus gallus [25]) of the same compound?
A: 1

Q: What about the TPE [3] of the same compound?
A: 1

Q: And the PI [26]?
A: 0.72

Q: What about the TPE [4] of the same compound?
A: 4

Q: What about the “No. of animals protected/animals tested” value (Gallus gallus [27]) of the same compound?
A: 1

Q: What about the “No. of animals protected/animals tested” value (Gallus gallus [28]) of the same compound?
A: 4

Q: Which results are given for NC(=O)N1c2ccccc2C=Cc2ccccc21 [CARBAMAZEPINE]?
A: ED50 (Gallus gallus [29]): inactive; TPE [3]: 0.25; TPE [4]: 0.25

Q: Which TPE [3] does the source give for CCC1(C)CC(=O)NC1=O (stereo not given) [ETHOSUXIMIDE] here?
A: 0.5

Q: What about the TPE [4] of the same compound?
A: 0.5

Q: Which TPE [3] does the source give for O=C1c2cccc3cccc(c23)C(=O)N1[O-].[Na+] here?
A: 0.25

Q: What about the PI [26] of the same compound?
A: 0.84

Q: What about the TPE [4] of the same compound?
A: 4

Q: For O=C1NC(=O)C(c2ccccc2)(c2ccccc2)N1 [PHENYTOIN], which ED50 (Gallus gallus [29]) is on record?
A: inactive

Q: And the TPE [3]?
A: 2

Q: And the TPE [4]?
A: 2

Q: Which results are given for CCCC(CCC)C(=O)O [VALPROIC ACID]?
A: PI [2]: 1.57; TPE [3]: 0.25; PI [26]: 2.87; TPE [4]: 0.25

Q: For O=C1c2ccccc2C(=O)N1O, which “No. of animals protected/animals tested” value (Gallus gallus [30]) is on record?
A: 8

Q: What about the PI [2] of the same compound?
A: 0.99

Q: What about the “No. of animals protected/animals tested” value (Gallus gallus [31]) of the same compound?
A: 2

Q: What about the ED50 (Gallus gallus [32]) of the same compound?
A: 95.4 mg/kg

Q: What about the “No. of animals protected/animals tested” value (Gallus gallus [33]) of the same compound?
A: 0

Q: What about the TPE [3] of the same compound?
A: 0.25

Q: And the TPE [4]?
A: 0.25

Q: And the “No. of animals protected/animals tested” value (Gallus gallus [28])?
A: 4

Source: ChEMBL document CHEMBL1125741, “Synthesis and anticonvulsant activity of imidooxy derivatives” (J Med Chem, 1991)
